According to ChEMBL document CHEMBL4813998, “Structural simplification of evodiamine: Discovery of novel tetrahydro-β-carboline derivatives as potent antitumor agents” (Bioorg Med Chem Lett, 2021):
Active and inactive are the calls of the source. The rule behind the calls is not given here.

Key:
[1] = Antiproliferative activity against human MDA-MB-231 cells assessed as growth inhibition by CCK8 assay; assay type: functional, cell-based, Epithelial cell
[2] = Antiproliferative activity against human A549 cells assessed as growth inhibition by CCK8 assay; assay type: functional, cell-based, Epithelial cell
[3] = Antiproliferative activity against human HCT116 cells assessed as growth inhibition by CCK8 assay; assay type: functional, cell-based, Epithelial cell
[4] = target: DNA topoisomerase 2-alpha (Homo sapiens) (UniProt P11388); test: Inhibition of TOP2 (unknown origin) assessed as fractured DNA fragments using supercoiled plasmid DNA at 100 uM relative to etoposide
Procedure, shortened: (§1)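 Purified Top2 was incubated with DNA and compounds at 250 μM and 100 μM. The read-out was the appearance of fractured DNA fragments, with etoposide as the positive control.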

[5] = target: DNA topoisomerase 2-alpha (Homo sapiens) (UniProt P11388); test: Inhibition of TOP2 (unknown origin) assessed as fractured DNA fragments using supercoiled plasmid DNA at 50 uM relative to etoposide
[6] = target: T1, DNA topoisomerase 1 (Homo sapiens) (UniProt P11387); test: Inhibition of TOP1 (unknown origin) assessed as decrease in relaxation of supercoiled DNA using supercoiled plasmid DNA at 500 uM relative to camptothecin
T1 sequence (whole entry): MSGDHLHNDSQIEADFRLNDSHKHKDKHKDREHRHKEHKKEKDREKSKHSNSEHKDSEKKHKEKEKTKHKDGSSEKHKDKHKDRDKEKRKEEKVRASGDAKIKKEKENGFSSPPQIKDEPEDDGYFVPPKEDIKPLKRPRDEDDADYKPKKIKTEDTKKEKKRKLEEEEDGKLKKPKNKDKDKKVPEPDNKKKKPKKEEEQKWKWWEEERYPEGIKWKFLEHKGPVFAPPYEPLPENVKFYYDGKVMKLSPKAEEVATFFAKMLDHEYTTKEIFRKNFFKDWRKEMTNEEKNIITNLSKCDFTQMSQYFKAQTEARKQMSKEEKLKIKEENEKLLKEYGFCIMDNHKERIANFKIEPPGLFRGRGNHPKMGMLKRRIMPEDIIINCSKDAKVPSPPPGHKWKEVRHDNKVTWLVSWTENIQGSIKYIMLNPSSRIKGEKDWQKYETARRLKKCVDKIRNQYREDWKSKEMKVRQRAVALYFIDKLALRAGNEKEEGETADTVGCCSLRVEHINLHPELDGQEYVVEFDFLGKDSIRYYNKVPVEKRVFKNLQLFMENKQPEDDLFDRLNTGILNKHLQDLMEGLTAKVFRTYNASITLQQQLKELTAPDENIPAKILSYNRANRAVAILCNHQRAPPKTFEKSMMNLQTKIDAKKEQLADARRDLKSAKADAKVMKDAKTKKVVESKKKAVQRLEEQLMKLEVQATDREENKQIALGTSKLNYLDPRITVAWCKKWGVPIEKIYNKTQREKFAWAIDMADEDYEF
Procedure, shortened: (§2)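 Top1-mediated relaxation of supercoiled DNA was tested with compounds at 500 μM and 100 μM. Camptothecin served as the positive control.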

[7] = target: DNA topoisomerase 2-alpha (Homo sapiens) (UniProt P11388); test: Inhibition of TOP2 (unknown origin) assessed as fractured DNA fragments using supercoiled plasmid DNA at 250 uM; procedure, shortened: as §1
[8] = target: T1, DNA topoisomerase 1 (Homo sapiens); test: Inhibition of TOP1 (unknown origin) assessed as decrease in relaxation of supercoiled DNA using supercoiled plasmid DNA at 100 uM relative to camptothecin; procedure, shortened: as §2
HCT-116 [9] = test: Induction of apoptosis in human HCT116 cells assessed as increase in bax protein expression at 0.03 to 1.5 uM after 24 hrs by Western blot analysis; assay type: functional, cell-based; details: dose 0.03-1.5 µM
Procedure, shortened: (§3)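 HCT116 cells were exposed to various concentrations for 24 h. Lysates were then probed by western blot for caspase-9, caspase-3, Bcl-2, Bax and cytochrome C.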

Mus musculus = test: Toxicity in nude mouse xenografted with human HCT116 cells assessed as body weight loss at 50 mg/kg/day, ip administered bid for 21 days; assay type: functional, organism-based; details: Epithelial cell, time 21.0 day
Procedure, shortened: (§4)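 HCT116 cells were inoculated into nude mice to form xenografts. Dosing was intraperitoneal at 50 mg/kg/day for 21 consecutive days. Evodiamine was given at the same dosage as the comparator. Tumor growth and body weight after implantation were tracked, and data are reported as mean ± SEM.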

HCT-116 [10] = test: Antitumor activity against human HCT116 cells xenografted in nude mice assessed as tumor growth inhibition at 50 mg/kg/day, ip administered bid for 21 days relative to control; assay type: functional, organism-based; details: time 21.0 day; procedure, shortened: as §4
HCT-116 [11] = test: Induction of apoptosis in human HCT116 cells assessed as increase in cytochrome c expression after 24 hrs by Western blot analysis; assay type: functional, cell-based; details: dose 0.03-1.5 µM; procedure, shortened: as §3
HCT-116 [12] = test: Induction of apoptosis in human HCT116 cells assessed as increase in caspase-3 expression after 24 hrs by Western blot analysis; assay type: functional, cell-based; details: dose 0.03-1.5 µM; procedure, shortened: as §3
HCT-116 [13] = test: Induction of apoptosis in human HCT116 cells assessed as decrease in Bcl-2 protein expression at 0.03 to 1.5 uM after 24 hrs by Western blot analysis; assay type: functional, cell-based; details: dose 0.03-1.5 µM; procedure, shortened: as §3
HCT-116 [14] = test: Induction of apoptosis in human HCT116 cells assessed as increase in caspase-9 expression after 24 hrs by Western blot analysis; assay type: functional, cell-based; details: dose 0.03-1.5 µM; procedure, shortened: as §3

Sequence of DNA topoisomerase 2-alpha (Homo sapiens) (P11388 whole entry, the tested form may be a part): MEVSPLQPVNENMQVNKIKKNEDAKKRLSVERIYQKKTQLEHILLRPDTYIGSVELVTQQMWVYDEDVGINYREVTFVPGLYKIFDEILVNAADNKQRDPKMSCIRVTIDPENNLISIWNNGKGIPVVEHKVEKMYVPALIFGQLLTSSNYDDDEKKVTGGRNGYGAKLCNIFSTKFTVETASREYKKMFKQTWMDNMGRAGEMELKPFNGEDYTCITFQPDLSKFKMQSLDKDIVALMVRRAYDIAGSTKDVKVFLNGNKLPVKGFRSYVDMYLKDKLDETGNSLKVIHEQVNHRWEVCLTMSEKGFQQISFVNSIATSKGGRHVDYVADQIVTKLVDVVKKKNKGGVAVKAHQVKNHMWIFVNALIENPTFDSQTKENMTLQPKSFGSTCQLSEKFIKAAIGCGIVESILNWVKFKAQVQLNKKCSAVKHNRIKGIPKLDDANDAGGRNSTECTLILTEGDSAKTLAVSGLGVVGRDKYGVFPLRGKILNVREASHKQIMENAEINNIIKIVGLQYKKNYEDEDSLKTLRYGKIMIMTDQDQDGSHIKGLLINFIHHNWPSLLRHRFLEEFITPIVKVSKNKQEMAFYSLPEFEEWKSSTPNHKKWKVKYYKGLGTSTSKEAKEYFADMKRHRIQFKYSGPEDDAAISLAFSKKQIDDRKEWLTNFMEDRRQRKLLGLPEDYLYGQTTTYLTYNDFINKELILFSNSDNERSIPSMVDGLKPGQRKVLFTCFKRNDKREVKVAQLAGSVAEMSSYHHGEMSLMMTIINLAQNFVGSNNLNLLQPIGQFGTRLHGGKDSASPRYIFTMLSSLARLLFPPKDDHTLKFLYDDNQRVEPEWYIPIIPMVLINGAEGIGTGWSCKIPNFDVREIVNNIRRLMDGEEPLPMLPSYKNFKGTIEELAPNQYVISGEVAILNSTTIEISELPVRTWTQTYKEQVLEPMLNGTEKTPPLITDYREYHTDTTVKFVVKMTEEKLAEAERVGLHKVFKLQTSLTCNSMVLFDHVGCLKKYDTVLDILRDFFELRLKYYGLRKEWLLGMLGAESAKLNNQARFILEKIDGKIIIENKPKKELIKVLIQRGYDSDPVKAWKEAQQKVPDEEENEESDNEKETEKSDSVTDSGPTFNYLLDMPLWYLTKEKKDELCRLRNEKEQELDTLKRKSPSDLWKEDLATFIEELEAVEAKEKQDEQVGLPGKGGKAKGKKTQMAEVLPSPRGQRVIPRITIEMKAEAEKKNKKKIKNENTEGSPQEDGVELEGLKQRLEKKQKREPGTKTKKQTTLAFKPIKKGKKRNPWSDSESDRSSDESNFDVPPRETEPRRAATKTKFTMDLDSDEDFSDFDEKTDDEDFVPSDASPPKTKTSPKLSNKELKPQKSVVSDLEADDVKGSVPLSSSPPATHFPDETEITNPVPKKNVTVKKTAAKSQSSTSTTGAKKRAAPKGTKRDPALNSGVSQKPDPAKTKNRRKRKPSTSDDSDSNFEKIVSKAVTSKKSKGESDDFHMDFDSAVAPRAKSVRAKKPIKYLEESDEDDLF

Compound	IC50 ([1]; Homo sapiens, Epithelial cell) [µM]	IC50 ([2]; Homo sapiens, Epithelial cell) [µM]	IC50 ([3]; Homo sapiens, Epithelial cell) [µM]	also measured
O=C(c1ccccc1)N1CCc2c([nH]c3ccccc23)C1c1ccccc1 (stereo unspecified)	51.2	> 100	57.9	–
COc1ccc2[nH]c3c(c2c1)CCN(C(=O)c1ccccc1)C3c1ccccc1Cl (stereo unspecified)	> 100	27.2	6.73	–
COc1ccc2[nH]c3c(c2c1)CCN(C(=O)c1ccc(Cl)cc1)C3c1ccccc1 (stereo unspecified)	1.11	2.15	5.56	–
COc1ccc2[nH]c3c(c2c1)CCN(C(=O)CCc1ccccc1)C3c1ccc(Cl)c(Cl)c1 (single isomer, unassigned; (-))	–	–	–	IC50 ([1]; epithelial cell): > 50 µM; IC50 ([2]; epithelial cell): 16.1 µM; IC50 ([3]; epithelial cell): 17.7 µM
COc1ccc2[nH]c3c(c2c1)CCN(C(=O)c1cccc(F)c1)C3c1ccccc1 (stereo unspecified)	3.28	9.27	4.8	–
COc1ccc2[nH]c3c(c2c1)CCN(C(=O)CCc1ccc(F)cc1)C3c1ccccc1 (stereo unspecified)	0.34	3.8	0.72	inhibition [4]: Active; inhibition [5]: Active; inhibition [6]: Active; inhibition [7]: Active
COc1ccc2[nH]c3c(c2c1)CCN(C(=O)c1ccc(F)cc1)C3c1ccc(Cl)c(Cl)c1 (stereo unspecified)	0.29	14.1	0.49	inhibition [8]: Active; inhibition [4]: Active; inhibition [5]: Active; inhibition [6]: Active; inhibition [7]: Active
O=C(c1ccccc1)N1CCc2c([nH]c3ccc(O)cc23)C1c1ccccc1 (stereo unspecified)	> 100	19.3	20.9	–
COc1ccc2[nH]c3c(c2c1)CCN(C(=O)c1ccc(F)cc1)C3c1ccccc1 (stereo unspecified)	1.24	12.7	1.73	–
COc1ccc2[nH]c3c(c2c1)CCN(C(=O)CCc1ccccc1)C3c1ccccc1 (stereo unspecified)	0.57	7.91	0.36	inhibition [8]: Active; inhibition [4]: Active; inhibition [5]: Active; inhibition [6]: Active; inhibition [7]: Active
COc1ccc2[nH]c3c(c2c1)CCN(C(=O)c1ccccc1F)C3c1ccccc1 (stereo unspecified)	62.4	18.7	6.18	–
COc1ccc(C(=O)N2CCc3c([nH]c4ccc(OC)cc34)C2c2ccc(Cl)c(Cl)c2)cc1 (stereo unspecified)	1.08	44.6	4.28	–
COc1ccc2[nH]c3c(c2c1)CCN(C(=O)c1ccccc1)C3c1ccccc1 (stereo unspecified)	1.48	5.29	2.53	–
COc1cccc(C(=O)N2CCc3c([nH]c4ccc(OC)cc34)C2c2ccccc2)c1 (stereo unspecified)	3.01	12	5.13	–
CC[C@@]1(O)C(=O)OCc2c1cc1n(c2=O)Cc2cc3ccccc3nc2-1 [CAMPTOTHECIN]	0.075	0.045	0.01	–
O=C(c1cccc(F)c1)N1CCc2c([nH]c3ccccc23)C1c1ccccc1 (stereo unspecified)	57.6	> 100	32.5	–

Compound	IC50 ([1]; Homo sapiens, Epithelial cell) [µM]	IC50 ([2]; Homo sapiens, Epithelial cell) [µM]	IC50 ([3]; Homo sapiens, Epithelial cell) [µM]	also measured
COc1ccc2[nH]c3c(c2c1)CCN(C(=O)c1ccccc1)C3c1ccc(Br)cc1 (stereo unspecified)	18.8	2.09	3.62	–
COc1ccc2[nH]c3c(c2c1)CCN(C(=O)c1ccccc1)C3c1ccc(Cl)c(Cl)c1 (stereo unspecified)	0.59	1.66	0.54	inhibition [8]: Active; inhibition [4]: Active; inhibition [5]: Active; inhibition [6]: Active; inhibition [7]: Active
CC(C)C1c2[nH]c3ccccc3c2CCN1C(=O)c1ccccc1 (stereo unspecified)	> 100	> 100	> 100	–
COc1ccc2[nH]c3c(c2c1)CCN(C(=O)CCc1ccccc1)C3c1ccc(Cl)c(Cl)c1 (stereo in doubt; 45)	–	–	–	Activity (HCT-116 [9]): Active; inhibition [8]: Active; Activity (Mus musculus): Active; inhibition [4]: Active; Activity (HCT-116 [10]): Active; inhibition [5]: Active; Activity (HCT-116 [11]): Dose-Dependent Effect; inhibition [6]: Active; inhibition [7]: Active; Activity (HCT-116 [12]): Active; Activity (HCT-116 [13]): Active; Activity (HCT-116 [14]): Active
COc1ccc2[nH]c3c(c2c1)CCN(C(=O)c1ccc([N+](=O)[O-])cc1)C3c1ccccc1 (stereo unspecified)	6.18	25.5	58.1	–
O=C(c1ccccc1)N1CCc2c([nH]c3ccccc23)C1	45.4	> 100	21.4	–
COc1cccc(C(=O)N2CCc3c([nH]c4ccc(OC)cc34)C2c2ccc(Cl)c(Cl)c2)c1 (stereo unspecified)	0.68	13.6	1.97	–
COc1cc([C@@H]2c3cc4c(cc3[C@@H](O[C@@H]3O[C@@H]5CO[C@@H](C)O[C@H]5[C@H](O)[C@H]3O)[C@H]3COC(=O)[C@H]23)OCO4)cc(OC)c1O	–	–	–	inhibition [4]: Active; inhibition [5]: Active; inhibition [7]: Active
COc1ccc2[nH]c3c(c2c1)CCN(C(=O)c1ccccc1)C3c1cccc(Br)c1 (stereo unspecified)	40.8	11.9	3.24	–
COc1ccc(C(=O)N2CCc3c([nH]c4ccc(OC)cc34)C2c2ccccc2)cc1 (stereo unspecified)	2.81	11.8	6.14	–
COc1ccc2[nH]c3c(c2c1)CCN(C(=O)c1ccccc1)C3c1ccc(C)cc1 (stereo unspecified)	22.2	17.4	6.45	–
COc1ccc2[nH]c3c(c2c1)CCN(C(=O)c1ccccc1)C3c1ccc(F)c(F)c1 (stereo unspecified)	31	30.2	2.65	–
CN1c2ccccc2C(=O)N2CCc3c([nH]c4ccccc34)[C@H]21	49	> 100	19.6	–
COc1ccc2[nH]c3c(c2c1)CCN(C(=O)CCc1ccccc1)C3c1ccc(Cl)c(Cl)c1 (single isomer, unassigned; (+))	–	–	–	IC50 ([1]; epithelial cell): 0.042 µM; IC50 ([2]; epithelial cell): 0.65 µM; IC50 ([3]; epithelial cell): 0.13 µM
COc1ccc2[nH]c3c(c2c1)CCN(C(=O)CCc1ccccc1F)C3c1ccccc1 (stereo unspecified)	0.27	2.45	7.76	–
